Experimental data: ChEMBL document CHEMBL2086252, “Syntheses and evaluation of anticonvulsant activity of novel branched alkyl carbamates” (J Med Chem, 2012)
The source made the active and inactive calls. No cut-off for these calls is given here.

What was measured:
[1] = test system: Rattus norvegicus; experiment: Protective index, ratio of TD50 for ip dosed Sprague-Dawley albino rat by rotarod test to ED50 for ip dosed Sprague-Dawley albino rat by subcutaneous metrazol seizures test; format: functional
Summary of the method: (§1)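 Protective index calculated as TD50/ED50, with TD50 and ED50 taken from the same species and dosing route.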

[2] = test system: Mus musculus; experiment: Anticonvulsant activity in albino CF1 mouse assessed as protection against subcutaneous metrazol-induced seizures at 100 mg/kg, ip after 0.5 hrs; format: functional, organism-based; design: dose 100 mg/kg
Summary of the method: (§2)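 Mice dosed ip at 30, 100 or 300 mg/kg, then tested 0.5 h and 4 h after administration in the MES or scMet test. Protection was recorded as animals protected over animals tested. Neurotoxicity was recorded as motor impairment or sedation, as animals affected over animals tested.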

[3] = test system: Mus musculus; experiment: Anticonvulsant activity in albino CF1 mouse assessed as protection against subcutaneous metrazol-induced seizures at 300 mg/kg, ip after 0.5 hrs; format: functional, organism-based; design: dose 300 mg/kg; summary of the method: as §2
[4] = test system: Mus musculus; experiment: Anticonvulsant activity in albino CF1 mouse assessed as protection against subcutaneous metrazol-induced seizures at 100 mg/kg, ip after 4 hrs; format: functional, organism-based; design: dose 100 mg/kg; summary of the method: as §2
[5] = test system: Mus musculus; experiment: Anticonvulsant activity in albino CF1 mouse assessed as protection against maximal electroshock-induced seizures at 30 mg/kg, ip after 0.5 hrs; format: functional, organism-based; design: dose 30 mg/kg; summary of the method: as §2
[6] = test system: Mus musculus; experiment: Anticonvulsant activity in albino CF1 mouse assessed as protection against maximal electroshock-induced seizures at 30 mg/kg, ip after 4 hrs; format: functional, organism-based; design: dose 30 mg/kg; summary of the method: as §2
[7] = test system: Mus musculus; experiment: Neurotoxicity in albino CF1 mouse assessed as minimal motor impairment at 100 mg/kg, ip after 0.5 hrs by rotarod test; format: toxicity, organism-based; design: dose 100 mg/kg, route intraperitoneal; conditions: in vivo; summary of the method: as §2
[8] = test system: Mus musculus; experiment: Neurotoxicity in albino CF1 mouse assessed as minimal motor impairment at 300 mg/kg, ip after 4 hrs by rotarod test; format: toxicity, organism-based; design: dose 300 mg/kg, route intraperitoneal; conditions: in vivo; summary of the method: as §2
[9] = test system: Rattus norvegicus; experiment: Anticonvulsant activity in Sprague-Dawley albino rat assessed as protection against maximal electroshock-induced seizures at 30 mg/kg, po after 4 hrs; format: functional, organism-based; design: dose 30 mg/kg
Summary of the method: (§3)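 Rats dosed orally. Anti-MES protection was scored as animals protected over animals tested at each time after dosing. Neurotoxicity was scored as motor impairment or sedation, as animals affected over animals tested.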

[10] = test system: Rattus norvegicus; experiment: Neurotoxicity in Sprague-Dawley albino rat assessed as minimal motor impairment at 30 mg/kg, po by rotarod test; format: toxicity, organism-based; design: dose 30 mg/kg, route oral; conditions: in vivo; summary of the method: as §3
[11] = test system: Rattus norvegicus; experiment: Anticonvulsant activity in po dosed Sprague-Dawley albino rat assessed as protection against maximal electroshock-induced seizures; format: functional
Summary of the method: (§4)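 Quantitative testing: rats dosed orally or ip in MES and scMet tests, and mice dosed ip, including the 6 Hz (32 mA) psychomotor seizure test. ED50 and TD50 were reported in mg/kg with ranges in parentheses. Protective index was calculated as TD50/ED50.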

[12] = test system: Rattus norvegicus; experiment: Anticonvulsant activity in ip dosed Sprague-Dawley albino rat assessed as protection against maximal electroshock-induced seizures; format: functional; summary of the method: as §4
[13] = test system: Rattus norvegicus; experiment: Protective index, ratio of TD50 for po dosed Sprague-Dawley albino rat by rotarod test to ED50 for po dosed Sprague-Dawley albino rat by maximal electroshock seizures test; format: functional; summary of the method: as §1
[14] = test system: Mus musculus; experiment: Protective index, ratio of TD50 for ip dosed albino CF1 mouse by rotarod test to ED50 for ip dosed albino CF1 mouse by maximal electroshock seizures test; format: functional; summary of the method: as §1
[15] = test system: Rattus norvegicus; experiment: Neurotoxicity in pilocarpine-induced status epilepticus Sprague-Dawley albino rat model assessed as minimal motor impairment at 100 mg/kg, ip after 0.5 hrs by rotarod test; format: toxicity, organism-based; design: dose 100 mg/kg, route intraperitoneal; conditions: in vivo
[16] = test system: Rattus norvegicus; experiment: Anticonvulsant activity in ip dosed Sprague-Dawley albino rat assessed as protection against pilocarpine-induced status epilepticus after 0.5 hrs; format: functional
Summary of the method: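 Pilocarpine status epilepticus model in rats. Number and severity of convulsive seizures were observed behaviourally.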

[17] = test system: Rattus norvegicus; experiment: Anticonvulsant activity in Sprague-Dawley albino rat assessed as protection against pilocarpine-induced status epilepticus at 130 mg/kg, ip administered 0 and 30 mins after status epilepticus onset

In the case of `CCC(COC(N)=O)C(C)C` (racemic), the “Ratio TD50/ED50” value [1] was 1.3, the Activity [2] was “inactive” and the Activity [3] was “Active”. The Activity [4] was “inactive”, the Activity [5] was “inactive” and the Activity [6] was “inactive”. The Activity [7] was “Non-toxic”, the Activity [8] was “Non-toxic” and the Activity [9] was “inactive”. The Activity [10] was “Non-toxic”, the ED50 [11] was 64 mg/kg and the ED50 [12] was 16 mg/kg. For the same molecule, the “Ratio TD50/ED50” value [13] was 7.8, the “Ratio TD50/ED50” value [14] was 1.5 and the Activity [15] was “Toxic”. The ED50 [16] was 81 mg/kg, the ED97 [16] was 114 mg/kg and the Activity [17] was “Active”.
